KCNQ1 inh: inhibitors of human KCNQ1 potassium channel; B-score at 10 µM; 310,000 tested, 1.3% active; CHO-K1 KCNQ1, FluxOR thallium flux fluorescence; active compounds read high; P51787;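 active = compounds whose thallium flux B-score, printed positive for inhibition, exceeds three library SD while starting fluorescence stays within three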;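 note: channel opened by potassium depolarization with thallium stimulus after 20 min compound exposure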
hERG rescue: compounds protecting human hERG from proarrhythmic drug block; Q12809; CHO-hERG, FluxOR thallium flux, dofetilide IC70 present; activation (rescue from dofetilide block), less the hit threshold, % at 10 µM; 310,000 tested, 0.51% active;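 active = activation above the mean of controls blocked by dofetilide plus 5 SD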;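 note: thallium influx through hERG after potassium depolarization seen as dye fluorescence rise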
KCNK9 block: blocks the human KCNK9 two-pore domain potassium channel | Q9NPC2 | HEK293 KCNK9, FluxOR thallium flux fluorescence; active compounds read low | B-score at 10 µM | 310,000 tested, 1.2% active | AID 488922;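 active = ratio B-score over 3 SD below the library mean, with starting fluorescence within 5 SD of its mean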;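 note: negative B-score means less thallium flux so channel inhibition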
Target sequence (Q9NPC2 whole entry, looked up, the tested form may be a part): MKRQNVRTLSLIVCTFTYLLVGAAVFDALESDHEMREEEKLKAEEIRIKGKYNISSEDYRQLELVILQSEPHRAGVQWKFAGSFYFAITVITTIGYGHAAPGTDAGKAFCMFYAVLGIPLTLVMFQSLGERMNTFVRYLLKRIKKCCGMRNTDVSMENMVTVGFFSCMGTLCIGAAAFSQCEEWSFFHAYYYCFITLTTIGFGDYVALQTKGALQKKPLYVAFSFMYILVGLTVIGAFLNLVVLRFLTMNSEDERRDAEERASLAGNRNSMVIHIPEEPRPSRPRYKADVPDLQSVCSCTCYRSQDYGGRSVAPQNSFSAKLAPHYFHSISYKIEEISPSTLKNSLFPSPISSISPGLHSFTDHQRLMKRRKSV
KCNQ1 pot: human KCNQ1 channel potentiation or activation; 310,000 tested, 0.35% active; AID 2648; B-score at 10 µM; P51787; CHO-K1 KCNQ1, thallium flux FluxOR fluorescence; active compounds read high;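 active = fluorescence ratio B-score, a plate-corrected score, at least three library SD, with initial intensity B-score within 5 SD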
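Medium – assay buffer, equal DMSO in all wells · Material – CHO-K1 cell line with stable KCNQ1 potassium channel expression · Signal – kinetic FluxOR thallium fluorescence, 10-s 1-Hz baseline, 110-s post-stimulus read · Compound – single concentration per compound, DMSO matched to controls · Schedule – 37 °C overnight plating, 90-min dark dye load, 20-min compound pretreatment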
Kir21 inh: inhibitors of mouse Kir2.1 inward-rectifier potassium channel. P35561. HEK293-Kir2.1, FluxOR thallium flux fluorescence; active compounds read low. B-score at 10 µM. 310,000 tested, 0.85% active. AID 1672;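 active = fluorescence ratio B-score at or below minus 3 SD of library scores, with starting-brightness B-score within 2 SD, cut at about -4.2 in these data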;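 note: channel flux triggered by added potassium and thallium sulfate stimulus; B-score of peak minus minimum fluorescence over baseline after thallium stimulus; more negative B-score means stronger Kir2.1 block with less thallium influx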
KCNK3 inh: human KCNK3 channel inhibition, primary screen; B-score at 10 µM; O14649; CHO-KCNK3 thallium flux, FluxOR fluorescence; active compounds read low; 340,000 tested, 0.84% active;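 active = B-score under library mean minus 4 SD, starting fluorescence ratio at most library mean plus 5 SD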;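 note: more negative B-score means stronger inhibition of thallium flux through KCNK3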
KCNK9 block conf: confirmation of human KCNK9 potassium channel inhibitors | shares compounds with KCNK9 block | HEK293 KCNK9 cells, FluxOR thallium flux fluorescence | inhibition, % at 10 µM | 4,900 tested, 43% active | AID 492992;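 active = thallium signal inhibited by more than 5 SD of the compound-free buffer control wells, on both duplicate plates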;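 note: 0% = assay buffer control wells without compound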
Kir2-1 spec: mouse Kir2.1 off-target activity of KCNK9 modulators; shares compounds with KCNK9 block; Kir2.1 cells, FluxOR thallium flux fluorescence; inhibition, % at 10 µM; 4,900 tested, 4% active;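 active = thallium signal drop more than 5 SD beyond the mean of the no-compound control wells, seen in both duplicate plates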;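 note: signal is fluorescence rise after thallium addition divided by baseline fluorescence; plate controls were assay buffer only for no effect and full block by chlorpromazine control for full effect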
HEK293 Tl ctr: second check of KCNK9 modulator effects in non-induced HEK293 cells; shares compounds with KCNK9 block; FluxOR thallium flux; inhibition, % at 10 µM; 4,900 tested, 40% active;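 active = thallium signal drop beyond 5 SD of the untreated control mean, on both duplicate plates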;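 note: plate controls were buffer only IC0 wells for no effect and SID17386958 at its maximal inhibitory level for full effect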
The depositor's hits bear a star; i = inactive; / = not tested or not shown. The list is not random: actives were taken first. Their share in the collection is about 3.7%.

SMILES	KCNQ1 inh	hERG rescue	KCNK9 block	KCNQ1 pot	Kir21 inh	KCNK3 inh	KCNK9 block conf	Kir2-1 spec	HEK293 Tl ctr
c1ccc(-c2nc3ccccn3c2NCc2ccc3c(c2)OCO3)cc1	i	-28	i	i	0.9	i	/	/	/
Brc1ccc(OCc2nnc(SCC3CCCCC3)o2)cc1	i	-9	-8.8*	i	-2	i	26%*	i	36%*
CCOc1ccc(OCc2ccc(C(=O)N3CCCC(C)C3)cc2)cc1 (configuration not stated)	i	0	i	i	1.3	i	i	i	i
O=C(c1ccco1)N1CCN(CCOCCOc2cccc3ccccc23)CC1	i	-15	i	i	1.6	i	/	/	/
CCOC(=O)C1=C(CS(=O)(=O)c2ccccc2)NC(=O)NC1c1cc(OC)c(O)c(OC)c1 (configuration not stated)	i	-6	i	i	-0.75	i	/	/	/
CCOc1cc(C(=O)NC(C)CCc2ccccc2)cc(OCC)c1OCC (configuration not stated)	i	-4	i	i	-1.2	i	i	i	i
COc1cccc(CN(C)Cc2nc(Cc3ccccc3Cl)no2)c1	i	-6	i	i	-0.7	i	i	i	i
O=C(Cc1sc(Nc2ccccc2)nc1-c1ccccc1)NCc1ccccc1	i	-6	-9.2*	i	0.01	i	62%*	i	31%*
CC(C)=CCC12Oc3cc(O)ccc3C1(O)Oc1cc3c(c(O)c1C2=O)C=CC(C)(C)O3 (configuration not stated)	i	-6	-8.3*	i	-0.06	/	i	i	24%*
COC(=O)c1ccc(CNC(=O)CNC(=O)c2sc3ccccc3c2Cl)cc1	i	-6	i	i	0.23	i	/	/	/
COc1cc(OC)c(OC)cc1/C=C1\Oc2cc(OCC(=O)N3Cc4ccccc4C[C@H]3C(=O)O)ccc2C1=O	i	-20	i	i	-0.69	i	/	/	/
Cc1ccc(CNC(=O)c2ccc(F)c(S(=O)(=O)N3CCOCC3)c2)cc1	/	/	/	/	/	i	/	/	/
CCC(C)(C)c1ccc(OCCCC[n+]2cccc(C)c2C)c(C(C)(C)CC)c1	i	-29	-12*	i	-9.5*	i	56%*	46%*	i
CCN(CC)S(=O)(=O)c1ccc(C)c(NC(=S)NC2CCCCC2)c1	i	-8	i	i	-0.16	i	i	i	i
CC(OC(=O)COc1ccc(C#N)cc1)C(=O)Nc1ccc(Cl)cn1 (configuration not stated)	i	-19	i	i	-1.1	i	/	/	/
CCNC(=S)NNC(=O)c1ccccn1	i	-9	i	i	0.66	i	/	/	/
Cc1nn(-c2ccccc2)c(Cl)c1/C=N/NC(=O)OC(C)(C)C	i	-9	-11*	i	-0.67	i	49%*	i	i
Cc1ccc(OCC(=O)NC2CCSc3ccccc32)cc1 (configuration not stated)	i	-15	i	i	-0.06	i	/	/	/
COC(=O)c1cn(C(=O)/C=C/c2ccc(OC)c(OC)c2)c2ccccc12	i	-15	i	i	0.08	i	/	/	/
COc1cccc(C(=O)NC23CC4CC(CC(C4)C2)C3)c1	i	-6	i	i	0.64	i	/	/	/
Nc1nc(Nc2ccccc2)nc(NCc2ccccc2)c1[N+](=O)[O-]	i	-4	i	i	0.83	i	/	/	/
CC(C)C[C@H]1C(=O)N2CCC[C@H]2[C@]2(O)O[C@](NC(=O)C3C=C4c5cccc6[nH]c(Br)c(c56)C[C@H]4N(C)C3)(C(C)C)C(=O)N12 (some centres not stated)	7*	-9	i	i	1.4	i	i	i	i
c1ccc(Cn2nnc3c(NCc4ccc5c(c4)OCO5)nc(C4CC4)nc32)cc1	i	-3	i	i	2.2	i	/	/	/
C[C@@H]1CCC(=O)N(CC[C@H](Oc2ccccc2)c2ccccc2)CC1	i	-10	-15*	i	-2.9	i	74%*	i	36%*
COc1ccc([C@H]2CC(=O)C=C(c3cc4ccccc4s3)C2)cc1OC	/	/	/	/	/	i	/	/	/
SMILES	KCNQ1 inh	hERG rescue	KCNK9 block	KCNQ1 pot	Kir21 inh	KCNK3 inh	KCNK9 block conf	Kir2-1 spec	HEK293 Tl ctr
Cc1ccc(C)c(NC(=O)c2ccccc2Sc2ccc([N+](=O)[O-])cc2Cl)c1	i	-4	-14*	i	-0.02	i	61%*	i	47%*
Nc1nn(-c2ccccc2)c(N)c1N=Nc1ccccc1F	i	-9	i	i	0.37	i	/	/	/
CC(C)CCNC(=O)c1onc(CSc2ccc(Cl)cc2)c1C(=O)NCCC(C)C	i	-14	i	i	1	i	i	i	i
CCOc1ccccc1NC(=S)N1CCC(NC(=O)C(C)(C)C)CC1	i	-14	i	i	-1.9	i	/	/	/
Cn1c(SCC(=O)c2ccccc2)nnc1-c1cccs1	i	-14	i	i	-0.53	i	/	/	/
COc1ccc(N2CCN(C(=O)Cn3c(=O)[nH]c4ccccc4c3=O)CC2)cc1	i	-5	i	i	-0.24	/	/	/	/
Nc1ccc(N=Nc2ccccc2O)c(N)c1	i	-10	i	i	-0.04	i	/	/	/
COc1ccc(CC(=O)OCC(=O)N2CCCc3ccccc32)cc1OC	i	-10	i	i	1.3	i	/	/	/
CCOc1ccc(N(C)c2ccc(/C=C3/SC(=S)NC3=O)cc2)cc1	i	-4	i	i	-2.3	i	/	/	/
Cc1ccc(SCCNC(=S)Nc2ccc(C)cc2C)cc1	i	0	i	i	0.82	i	i	i	i
COc1ccc(OC)c(-n2c(SCC(=O)Nc3cccc(S(N)(=O)=O)c3)nc3ccccc3c2=O)c1	i	-9	-13*	i	-0.85	i	56%*	i	34%*
COc1ccc(CCNc2nc(C)nc3c2nnn3Cc2ccccc2)cc1	i	-2	i	i	-0.11	i	i	i	i

From PubChem BioAssay
